Assay results as given in ChEMBL document CHEMBL1157704, “Potent activity against K562 cells by polyamide-seco-CBI conjugates targeting histone H4 genes” (Bioorg Med Chem, 2010).
Calls of active or inactive are those of the source.

Columns and labels:
K562 [1] = assay: Effect on COMMD10 gene expression in human K562 cells assessed as change in mRNA transcript expression at 10 nM after 48 hrs by DNA microarray analysis relative to control; type: functional
How it was run: (§1)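 Transcripts were profiled on Affymetrix GeneChip Human Gene 1.0 ST arrays in K562 cells treated at 10 nM. Treated cells were collected at 6, 12, 24 and 48 h; untreated controls were collected at 48 h. Transcripts changed at least twofold versus control were scored.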

K562 [2] = assay: Effect on CLCA1 gene expression in human K562 cells assessed as change in mRNA transcript expression at 10 nM after 48 hrs by DNA microarray analysis relative to control; type: functional; how it was run: as §1
K562 [3] = assay: Effect on BBS9 gene expression in human K562 cells assessed as change in mRNA transcript expression at 10 nM after 48 hrs by DNA microarray analysis relative to control; type: functional; how it was run: as §1
K562 [4] = assay: Induction of apoptosis in human K562 cells assessed as late apoptotic cells at 250 nM after 48 hrs by annexin-V FITC and propidium iodide staining-based FACS analysis; type: functional
How it was run: (§2)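 Treated K562 cells […] stained with Annexin V-FITC/propidium iodide. Apoptosis was scored by two-dimensional flow cytometry at a core FACS facility.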

K562 [5] = assay: Effect on TOMM22 gene expression in human K562 cells assessed as change in mRNA transcript expression at 10 nM after 48 hrs by DNA microarray analysis relative to control; type: functional
How it was run: (§3)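 K562 CML cells (b3a2 Bcr-Abl) kept under standard culture conditions were exposed to 10 nM conjugate and harvested at 6, 12, 24 and 48 h. Untreated controls were harvested at 48 h. Whole-transcript oligonucleotide microarray profiling was done, and changes of at least twofold versus control were scored.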

K562 [6] = assay: Induction of apoptosis in human K562 cells assessed as early apoptotic cells at 125 nM after 48 hrs by annexin-V FITC and propidium iodide staining-based FACS analysis; type: functional
How it was run: (§4)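 K562 cells were exposed to conjugate in culture medium for 48 h, then stained with annexin V-FITC plus propidium iodide. Cell populations were quantified by flow cytometry.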

K562 [7] = assay: Effect on TRIB3 gene expression in human K562 cells assessed as change in mRNA transcript expression at 10 nM after 48 hrs by DNA microarray analysis relative to control; type: functional; how it was run: as §3
K562 [8] = assay: Downregulation of histone H4E mRNA expression in human K562 cells at 125 nM after 48 hrs by real-time PCR analysis; type: functional, cell-based
How it was run: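 K562 cells were treated for 48 h, and H4c and H4e mRNA were measured by one-step real-time RT-PCR. Reverse transcription ran at 50 °C for 10 min, then hot-start activation at 95 °C for 15 min. Cycling was 45 cycles of 95 °C 15 s, 55 °C 30 s and 72 °C 30 s. Levels were normalized to GAPDH mRNA; error bars are SD.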

K562 [9] = assay: Cell cycle arrest in human K562 cells assessed as increase in accumulation at G2/M phase at 125 to 250 nM after 48 hrs propidium iodide staining-based FACS analysis; type: functional
How it was run: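 K562 cells, from ATCC and kept under ATCC-recommended conditions, were treated for 48 h and pelleted at 200g for 5 min. They were resuspended in PBS, fixed with prechilled 70% ethanol and stained with propidium iodide at 50 µg/mL. DNA content was read by flow cytometry to assign the G0–G1, S and G2–M fractions; sub-2C DNA content was taken as apoptosis.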

K562 [10] = assay: Effect on INPP1 gene expression in human K562 cells assessed as change in mRNA transcript expression at 10 nM after 48 hrs by DNA microarray analysis relative to control; type: functional
How it was run: (§5)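 K562 CML cells (b3a2 Bcr-Abl) in standard ATCC-recommended culture, exposed once to 10 nM conjugate and harvested at 48 h. Untreated controls were also collected at 48 h. Transcripts were profiled on Human Gene 1.0 ST whole-genome oligonucleotide arrays, and each treated level was expressed relative to the untreated control, with a cutoff of at least twofold change.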

K562 [11] = assay: Effect on GPR56 gene expression in human K562 cells assessed as change in mRNA transcript expression at 10 nM after 48 hrs by DNA microarray analysis relative to control; type: functional; how it was run: as §1
K562 [12] = assay: Effect on FER gene expression in human K562 cells assessed as change in mRNA transcript expression at 10 nM after 48 hrs by DNA microarray analysis relative to control; type: functional; how it was run: as §1
K562 [13] = assay: Effect on HIST1H1E gene expression in human K562 cells assessed as change in mRNA transcript expression at 10 nM after 48 hrs by DNA microarray analysis relative to control; type: functional; how it was run: as §1
K562 [14] = assay: Effect on HIST1H4C gene expression in human K562 cells assessed as down-regulation of mRNA transcript expression at 10 nM after 48 hrs by DNA microarray analysis relative to control; type: functional; how it was run: as §1
K562 [15] = assay: Effect on HIST1H2AC gene expression in human K562 cells assessed as change in mRNA transcript expression at 10 nM after 48 hrs by DNA microarray analysis relative to control; type: functional; how it was run: as §1
K562 [16] = assay: Induction of apoptosis in human K562 cells assessed as non-viable necrotic cells at 250 nM after 48 hrs by annexin-V FITC and propidium iodide staining-based FACS analysis; type: functional; how it was run: as §2
K562 [17] = assay: Effect on PRF1 gene expression in human K562 cells assessed as change in mRNA transcript expression at 10 nM after 48 hrs by DNA microarray analysis relative to control; type: functional; how it was run: as §5
K562 [18] = assay: Effect on TRY6/PRS gene expression in human K562 cells assessed as change in mRNA transcript expression at 10 nM after 48 hrs by DNA microarray analysis relative to control; type: functional; how it was run: as §3
K562 [19] = assay: Induction of apoptosis in human K562 cells assessed as viable cells at 250 nM after 48 hrs by annexin-V FITC and propidium iodide staining-based FACS analysis; type: functional; conditions: K562, 48 h, read-out: Activity; how it was run: as §2
K562 [20] = assay: Induction of apoptosis in human K562 cells assessed as late apoptotic cells at 125 nM after 48 hrs by annexin-V FITC and propidium iodide staining-based FACS analysis; type: functional; how it was run: as §4
K562 [21] = assay: Effect on PLCB2 gene expression in human K562 cells assessed as change in mRNA transcript expression at 10 nM after 48 hrs by DNA microarray analysis relative to control; type: functional; how it was run: as §5
K562 [22] = assay: Effect on ITGB3 gene expression in human K562 cells assessed as change in mRNA transcript expression at 10 nM after 48 hrs by DNA microarray analysis relative to control; type: functional; how it was run: as §5
K562 [23] = assay: Effect on RNU5F gene expression in human K562 cells assessed as change in mRNA transcript expression at 10 nM after 48 hrs by DNA microarray analysis relative to control; type: functional; how it was run: as §5
K562 [24] = assay: Effect on PLA2G6 gene expression in human K562 cells assessed as change in mRNA transcript expression at 10 nM after 48 hrs by DNA microarray analysis relative to control; type: functional; how it was run: as §5
K562 [25] = assay: Effect on LPHN3 gene expression in human K562 cells assessed as change in mRNA transcript expression at 10 nM after 48 hrs by DNA microarray analysis relative to control; type: functional; how it was run: as §5
K562 [26] = assay: Effect on FERMT2 gene expression in human K562 cells assessed as change in mRNA transcript expression at 10 nM after 48 hrs by DNA microarray analysis relative to control; type: functional; how it was run: as §1

CC(=O)Nc1cn(C)c(C(=O)Nc2cn(C)c(C(=O)NCCC(=O)Nc3cn(C)c(C(=O)NCCCC(=O)Nc4cc(C(=O)Nc5cn(C)c(C(=O)Nc6ccc7[nH]c(C(=O)N8CC(CCl)c9c8cc(O)c8ccccc98)cc7c6)n5)n(C)c4)n3)n2)n1 (stereo unspecified)
fold change (FC) (K562 [1]): >=2
fold change (FC) (K562 [2]): >=2
fold change (FC) (K562 [3]): >=2
Activity (K562 [4]): 8.53%
fold change (FC) (K562 [5]): >=2
Activity (K562 [6]): 8.41%
fold change (FC) (K562 [7]): >=2
Activity (K562 [8]): Active
Activity (K562 [9]): Active
fold change (FC) (K562 [10]): >=2
fold change (FC) (K562 [11]): >=2
fold change (FC) (K562 [12]): >=2
fold change (FC) (K562 [13]): >=2
fold change (FC) (K562 [14]): 2.86
fold change (FC) (K562 [15]): >=2
Activity (K562 [16]): 2.58%
fold change (FC) (K562 [17]): >=2
fold change (FC) (K562 [18]): >=2
viability at 0.25 µM (K562 [19]): 71.8%
Activity (K562 [20]): 9.21%
fold change (FC) (K562 [21]): >=2
fold change (FC) (K562 [22]): >=2
fold change (FC) (K562 [23]): >=2
fold change (FC) (K562 [24]): >=2
fold change (FC) (K562 [25]): >=2
fold change (FC) (K562 [26]): >=2
